The values that follow come from ChEMBL document CHEMBL1806486, “Discovery and evaluation of 3-phenyl-1H-5-pyrazolylamine-based derivatives as potent, selective and efficacious inhibitors of FMS-like tyrosine kinase-3 (FLT3)” (Bioorg Med Chem, 2011).

Usually GI50 stands for the concentration giving 50% growth inhibition. For orientation: IC50 means the concentration needed to halve the response being measured. What is called inhibition is the relative decrease from the control value, in per cent. Usually clearance stands for the rate of elimination divided by the concentration. A high value points to a high capacity for elimination. What is called half-life is the time needed for the level to fall by half in the phase considered. Low values mean rapid decline, high ones slow decline. For orientation: AUC(0-inf) means the area under the concentration-time curve extrapolated to infinity. Low values mean low exposure, high ones high exposure.

The subject of one series is MOLM-13. Description: Antiproliferation activity against human MOLM13 cells expressing FLT3 mutation assessed as cell viability after 72 hrs by MTS method. It is filed as functional. The note with it: MOLM-13, 72 h. For orientation: Tetrazolium dyes change colour on reduction, which living cells bring about.
Series [1] deals with T1, Vascular endothelial growth factor receptor 2 (Homo sapiens, UniProt P35968). Description: Inhibition of recombinant GST-tagged VEGFR2 expressed in Sf9 insect cells after 120 mins by Kinase-Glo assay. In kind it is cell-based. On the technique in general: In Kinase-Glo more light means more ATP remaining.
The target of series [2] is T2, Receptor-type tyrosine-protein kinase FLT3 (Homo sapiens, UniProt P36888).
T2 sequence (P36888 whole entry): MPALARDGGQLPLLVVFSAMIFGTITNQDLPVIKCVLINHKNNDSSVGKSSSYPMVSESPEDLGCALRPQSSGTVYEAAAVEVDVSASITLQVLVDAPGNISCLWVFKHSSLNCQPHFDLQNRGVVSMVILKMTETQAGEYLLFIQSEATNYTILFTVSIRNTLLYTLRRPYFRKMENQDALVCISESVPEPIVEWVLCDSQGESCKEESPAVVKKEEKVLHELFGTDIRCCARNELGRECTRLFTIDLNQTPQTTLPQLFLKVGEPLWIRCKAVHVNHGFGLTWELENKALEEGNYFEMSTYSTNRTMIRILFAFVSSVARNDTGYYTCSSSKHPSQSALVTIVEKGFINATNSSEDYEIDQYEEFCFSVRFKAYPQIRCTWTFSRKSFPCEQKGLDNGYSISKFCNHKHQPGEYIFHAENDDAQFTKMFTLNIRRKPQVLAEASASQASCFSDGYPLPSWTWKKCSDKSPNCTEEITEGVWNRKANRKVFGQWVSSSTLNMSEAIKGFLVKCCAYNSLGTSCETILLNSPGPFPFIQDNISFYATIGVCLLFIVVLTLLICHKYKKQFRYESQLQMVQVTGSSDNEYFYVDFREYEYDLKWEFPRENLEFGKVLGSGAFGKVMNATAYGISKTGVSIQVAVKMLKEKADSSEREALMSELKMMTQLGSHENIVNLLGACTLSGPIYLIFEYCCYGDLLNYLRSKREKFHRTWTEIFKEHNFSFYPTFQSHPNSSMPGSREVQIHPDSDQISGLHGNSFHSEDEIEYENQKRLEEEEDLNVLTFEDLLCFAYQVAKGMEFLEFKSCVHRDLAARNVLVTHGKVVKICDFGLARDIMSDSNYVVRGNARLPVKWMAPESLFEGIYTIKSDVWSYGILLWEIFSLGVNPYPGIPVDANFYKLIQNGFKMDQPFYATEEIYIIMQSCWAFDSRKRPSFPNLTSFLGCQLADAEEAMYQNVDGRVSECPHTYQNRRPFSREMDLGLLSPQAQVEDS
In words: Inhibition of GST-tagged FLT3 expressing wild type kinase domain expressed in Sf9 insect cells after 4 hrs by Kinase-Glo assay.

The nature of series [3]: Ratio GI50 for human MOLM13 cells to IC50 for GST-tagged FLT3 expressing wild type kinase domain. In kind it is functional, MOLM-13.
The target in another series is T3, Aurora kinase A (Homo sapiens, UniProt O14965).
T3 sequence (O14965 whole entry): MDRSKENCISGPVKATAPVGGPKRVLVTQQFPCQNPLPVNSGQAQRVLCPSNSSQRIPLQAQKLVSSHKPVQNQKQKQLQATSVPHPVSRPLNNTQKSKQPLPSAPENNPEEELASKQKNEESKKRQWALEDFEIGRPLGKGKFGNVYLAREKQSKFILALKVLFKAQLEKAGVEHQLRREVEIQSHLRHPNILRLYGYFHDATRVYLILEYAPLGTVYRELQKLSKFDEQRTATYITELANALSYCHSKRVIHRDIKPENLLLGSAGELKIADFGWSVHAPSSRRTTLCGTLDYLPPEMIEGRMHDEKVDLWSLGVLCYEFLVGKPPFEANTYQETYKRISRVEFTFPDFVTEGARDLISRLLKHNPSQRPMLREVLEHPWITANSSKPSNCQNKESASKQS
In words: Inhibition of recombinant GST-tagged Aurora A expressed in Sf9 insect cells after 90 mins by Kinase-Glo assay. In a few lines:
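GST-Aurora A kinase domain (S123–S401, 150 ng) from Sf9 cells. Buffer was 50 mM Tris-HCl pH 7.4 with 10 mM NaCl, 10 mM MgCl2, 0.01% BSA and 1 mM DTT. Kinase-Glo Plus was added for 20 min at 25 °C before the luminescence read.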

Series [4] concerns the target T4, Vascular endothelial growth factor receptor 1 (Homo sapiens, UniProt P17948). Description: Inhibition of recombinant GST-tagged VEGFR1 expressed in Sf9 insect cells after 120 mins by Kinase-Glo assay. The method in brief:
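GST-VEGFR1 (R781–I1338) or GST-VEGFR2 (V789–V1356) kinase domain, 50–100 ng, from Sf9 cells. Read-out was Kinase-Glo Plus luminescence.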

Series [5] addresses T4, Vascular endothelial growth factor receptor 1. Description: Inhibition of recombinant GST-tagged VEGFR1 expressed in Sf9 insect cells at 1 uM after 120 mins by Kinase-Glo assay.
For series [6], the target named is Aurora kinase A (Homo sapiens) (UniProt O14965). Description: Inhibition of recombinant GST-tagged Aurora A expressed in Sf9 insect cells at 1 uM after 90 mins by Kinase-Glo assay.
For series [7], the target named is T1, Vascular endothelial growth factor receptor 2. In words: Inhibition of recombinant GST-tagged VEGFR2 expressed in Sf9 insect cells at 1 uM after 120 mins by Kinase-Glo assay.
The next series has as its system MV4-11. In words: Antiproliferation activity against FLT3/ITD harboring human MV4-11 cells after 72 hrs by MTS method. In kind it is functional. The note with it: MV4-11, 72 h.
A further series deals with K562. Description: Antiproliferation activity against human K562 cells expressing wild type BCR/ABL after 72 hrs by MTS method. In kind it is functional. The conditions noted are these: K562, 72 h.
A short description of series [8]: Antiproliferation activity against human RS4:11 cells expressing wild type FLT3 after 72 hrs by MTS method. It is filed as functional. The conditions noted are these: RS4-11, 72 h.
Another series concerns MOLT-4. In words: Antiproliferation activity against human MOLT4 after 72 hrs by MTS method. In kind it is functional. The note with it: MOLT-4, 72 h.
The test system of the next series is U-937. Description: Antiproliferation activity against human FLT3 gene-deficient U937 cells after 72 hrs by MTS method. In kind it is functional. The conditions noted are these: U-937, 72 h.
The subject of series [9] is Mus musculus. Description: Toxicity in athymic nu/nu nude mouse assessed as lethality at 50 mg/kg, iv for continuous 5 days. It is filed as organism-based. Also on record: dose 50 mg/kg, route intravenous. The note with it: in vivo, 120 h.
Series [10] relates to Mus musculus. In words: Toxicity in normal mouse assessed as reduction of body weight at 50 mg/kg, iv for continuous 5 days. The conditions noted are these: in vivo, 120 h.
The nature of series [11]: Volume of distribution at steady state in Sprague-Dawley rat at 5 mg/kg, iv. The conditions noted are these: in vivo, read-out: Vdss. Also on record: dose 5 mg/kg, route intravenous. In kind it is ADME, organism-based.
A short description of series [12]: Clearance in Sprague-Dawley rat at 5 mg/kg, iv. Also on record: dose 5 mg/kg, route intravenous. The note with it: in vivo. In kind it is ADME, organism-based.
Series [13] can be described thus: Half life in Sprague-Dawley rat at 5 mg/kg, iv. In kind it is ADME, organism-based. The note with it: in vivo. Also on record: dose 5 mg/kg, route intravenous.
Series [14] is described as follows: AUC (0 to infinity) in Sprague-Dawley rat at 5 mg/kg, iv. It is filed as ADME, organism-based. Also on record: time infinity, dose 5 mg/kg, route intravenous. The conditions noted are these: plasma.

T4 sequence (P17948 whole entry, the tested form may be a part): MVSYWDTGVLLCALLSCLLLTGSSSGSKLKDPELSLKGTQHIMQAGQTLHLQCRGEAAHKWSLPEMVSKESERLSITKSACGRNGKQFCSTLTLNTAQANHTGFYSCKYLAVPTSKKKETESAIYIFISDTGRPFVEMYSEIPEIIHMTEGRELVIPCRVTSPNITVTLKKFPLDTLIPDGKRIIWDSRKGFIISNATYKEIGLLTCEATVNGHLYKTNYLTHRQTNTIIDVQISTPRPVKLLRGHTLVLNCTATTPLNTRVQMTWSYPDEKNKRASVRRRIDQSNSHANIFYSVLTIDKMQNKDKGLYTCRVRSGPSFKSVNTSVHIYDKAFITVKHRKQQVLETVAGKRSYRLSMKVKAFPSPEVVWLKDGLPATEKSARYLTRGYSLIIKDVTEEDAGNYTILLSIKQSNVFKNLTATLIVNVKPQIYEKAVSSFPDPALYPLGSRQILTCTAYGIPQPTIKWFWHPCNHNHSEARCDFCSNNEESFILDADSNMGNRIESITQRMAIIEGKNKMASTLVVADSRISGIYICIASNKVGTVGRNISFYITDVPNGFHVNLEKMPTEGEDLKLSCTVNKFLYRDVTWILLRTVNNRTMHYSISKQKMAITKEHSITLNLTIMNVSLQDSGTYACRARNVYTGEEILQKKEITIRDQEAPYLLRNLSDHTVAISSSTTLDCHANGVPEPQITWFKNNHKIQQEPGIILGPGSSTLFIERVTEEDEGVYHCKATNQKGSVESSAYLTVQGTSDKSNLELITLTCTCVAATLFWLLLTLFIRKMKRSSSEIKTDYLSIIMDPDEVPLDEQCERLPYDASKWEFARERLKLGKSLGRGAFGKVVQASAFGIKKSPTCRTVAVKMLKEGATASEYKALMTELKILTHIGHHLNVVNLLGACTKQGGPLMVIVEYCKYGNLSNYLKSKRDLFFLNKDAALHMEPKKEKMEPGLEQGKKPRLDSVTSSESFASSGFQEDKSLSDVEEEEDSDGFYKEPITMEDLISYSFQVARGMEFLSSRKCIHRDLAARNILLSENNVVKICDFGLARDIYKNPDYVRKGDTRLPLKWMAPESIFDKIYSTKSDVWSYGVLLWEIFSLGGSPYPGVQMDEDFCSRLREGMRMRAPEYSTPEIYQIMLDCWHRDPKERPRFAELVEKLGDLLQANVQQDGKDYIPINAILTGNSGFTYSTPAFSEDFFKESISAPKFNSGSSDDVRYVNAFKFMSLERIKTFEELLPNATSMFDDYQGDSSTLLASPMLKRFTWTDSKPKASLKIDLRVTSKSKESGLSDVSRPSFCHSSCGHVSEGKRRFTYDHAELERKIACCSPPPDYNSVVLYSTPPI
T1 sequence (P35968 whole entry): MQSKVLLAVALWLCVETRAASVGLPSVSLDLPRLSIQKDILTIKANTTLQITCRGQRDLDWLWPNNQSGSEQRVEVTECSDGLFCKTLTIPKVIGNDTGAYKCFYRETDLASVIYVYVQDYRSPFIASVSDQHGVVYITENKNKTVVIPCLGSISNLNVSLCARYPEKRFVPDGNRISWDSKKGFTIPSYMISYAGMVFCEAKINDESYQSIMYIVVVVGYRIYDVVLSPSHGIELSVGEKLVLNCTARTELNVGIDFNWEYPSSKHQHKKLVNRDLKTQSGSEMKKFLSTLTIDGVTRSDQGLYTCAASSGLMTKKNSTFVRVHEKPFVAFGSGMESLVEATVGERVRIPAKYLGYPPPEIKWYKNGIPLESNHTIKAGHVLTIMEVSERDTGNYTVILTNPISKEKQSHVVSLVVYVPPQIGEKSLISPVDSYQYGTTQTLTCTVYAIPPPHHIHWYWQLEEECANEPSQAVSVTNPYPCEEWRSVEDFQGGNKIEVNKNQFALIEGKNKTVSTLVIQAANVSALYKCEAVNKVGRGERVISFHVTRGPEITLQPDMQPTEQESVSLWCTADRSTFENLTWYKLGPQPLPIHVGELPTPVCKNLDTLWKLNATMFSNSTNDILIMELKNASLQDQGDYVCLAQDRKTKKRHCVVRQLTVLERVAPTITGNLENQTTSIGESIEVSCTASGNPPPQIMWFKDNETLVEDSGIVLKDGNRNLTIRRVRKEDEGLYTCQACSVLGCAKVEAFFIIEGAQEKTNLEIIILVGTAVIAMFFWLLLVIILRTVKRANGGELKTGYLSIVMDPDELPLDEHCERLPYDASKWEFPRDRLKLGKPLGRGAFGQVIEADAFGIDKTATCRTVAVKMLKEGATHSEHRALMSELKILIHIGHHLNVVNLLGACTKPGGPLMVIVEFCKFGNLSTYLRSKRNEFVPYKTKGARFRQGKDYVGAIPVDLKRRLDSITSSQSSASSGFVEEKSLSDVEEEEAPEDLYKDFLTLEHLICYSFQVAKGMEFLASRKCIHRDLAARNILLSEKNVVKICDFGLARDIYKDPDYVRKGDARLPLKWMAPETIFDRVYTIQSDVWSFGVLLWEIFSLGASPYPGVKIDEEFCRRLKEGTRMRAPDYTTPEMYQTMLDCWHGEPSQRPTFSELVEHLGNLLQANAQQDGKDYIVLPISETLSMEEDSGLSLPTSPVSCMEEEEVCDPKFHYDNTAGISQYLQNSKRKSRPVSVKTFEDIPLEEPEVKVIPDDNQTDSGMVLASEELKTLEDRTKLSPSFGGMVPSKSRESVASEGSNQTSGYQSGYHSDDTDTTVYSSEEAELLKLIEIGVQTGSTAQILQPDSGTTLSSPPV

With `Cc1nc(Nc2cc(-c3cccc(NS(=O)(=O)c4ccccc4)c3)n[nH]2)cc(N2CCC(O)CC2)n1`, the concentration for 50% growth inhibition (GI50) in the series on MOLM-13 was found to be 120 nM. The half-maximal inhibitory concentration (IC50) in [1] is more than 1000 nM; in series [2], 10 nM; on Aurora kinase A it was 540 nM; in series [4], more than 1000 nM. Besides, the Ratio in series [3] worked out at 12.
On to `O=C(Nc1cc(-c2cccc(NS(=O)(=O)c3ccccc3)c2)n[nH]1)c1ccc(CN2CCOCC2)cc1`, for which the GI50 in the series on MOLM-13 came to 67 nM. Moreover, the concentration for half-maximal inhibition (IC50) in series [1] turned out to be 560 nM; in [2], 350 nM; on Aurora kinase A, 220 nM. In addition, the inhibition in [5] came to 52%.
On to `Cc1ccc(S(=O)(=O)Nc2cccc(-c3cc(NC(=O)c4ccc(N5CCN(C)CC5)cc4)[nH]n3)c2)cc1`, for which the GI50 in the series with MOLM-13 came out at 24 nM. Besides, the IC50 in [1] is more than 1000 nM; in series [2], 15 nM; in [4] it was more than 1000 nM. Further, the inhibition in series [6] was 50%.
In the case of `Cc1nc(NCCN(C)C)cc(Nc2cc(-c3cccc(NS(=O)(=O)c4ccccc4)c3)n[nH]2)n1`, in the series on MOLM-13, the 50% growth inhibitory concentration (GI50) was determined as 180 nM. The half-maximal inhibitory concentration (IC50) in series [2] is 71 nM; at Aurora kinase A it was more than 1000 nM; in series [4], more than 1000 nM. For the same compound, the inhibition in [7] was found to be 55%.
Consider `Cc1ccc(F)c(NC(=O)Nc2ccc(-c3cccc4[nH]nc(N)c34)cc2)c1` [LINIFANIB], for which the GI50 in the series on MV4-11 is 40 nM; in the series with K562, more than 20000 nM; in series [8] it was 9200 nM; in the series with MOLT-4, 6700 nM; in the series on U-937, 19000 nM.
`Cc1nc(NCCCN2CCOCC2)cc(Nc2cc(-c3cccc(NS(=O)(=O)c4ccccc4)c3)n[nH]2)n1`: the GI50 in the series on MOLM-13 was found to be 380 nM. The IC50 in series [2] is 10 nM; on Aurora kinase A it was 680 nM; in [4], more than 1000 nM. Further, the inhibition in series [7] worked out at 55%.
Consider `Cc1cccc(S(=O)(=O)Nc2cccc(-c3cc(NC(=O)c4ccc(N5CCN(C)CC5)cc4)[nH]n3)c2)c1`, for which the Activity entry in the series with Mus musculus [9] and with Mus musculus [10] was “Toxic” in each case. Also, the GI50 in the series with MOLM-13 came to 16 nM. For the same compound, the concentration for half-maximal inhibition (IC50) in series [1] was found to be 70 nM; in series [2], 7 nM; on Aurora kinase A, 430 nM; in [4] it was 140 nM. For the same compound, the Vd in [11] was 2.6 L/kg. In series [12], this compound gave a clearance of 67.4 mL/min/kg. In addition, in series [13], the half-life is 1.7 h. The compound also gave an area under the curve AUC(0-inf) in [14] of 1200 ng·h/mL.
Take `O=C(Nc1cc(-c2cccc(NS(=O)(=O)c3ccccc3)c2)n[nH]1)c1ccc(OCCN2CCOCC2)cc1`: the GI50 in the series with MOLM-13 was 72 nM. The half-inhibitory concentration (IC50) in [1] is more than 1000 nM; in series [2], 70 nM; in series [4], more than 1000 nM. For the same compound, the inhibition in series [6] was 50%.
On to `CN1CCN(c2ccc(C(=O)Nc3cc(-c4cccc(NS(=O)(=O)c5ccccc5)c4)n[nH]3)cc2)CC1`, for which the Activity entry in the series with Mus musculus [9] and with Mus musculus [10] was “Toxic” each time. Moreover, in the series with MOLM-13, the 50% growth inhibitory concentration (GI50) is 12 nM. Also, the half-inhibitory concentration (IC50) in series [1] stood at 130 nM; in series [2], 13 nM; at Aurora kinase A, 340 nM; in series [4], 210 nM. Moreover, the Vd in [11] turned out to be 15.5 L/kg. The clearance in series [12] is 102 mL/min/kg. Also, the half-life in series [13] is 4.5 h. In addition, the total exposure AUC(0-inf) in series [14] is 551 ng·h/mL.
